According to ChEMBL document CHEMBL1125252, “Synthesis and anti-HIV-1 activity of 4,5,6,7-tetrahydro-5-methylimidazo[4,5,1-jk][1,4]benzodiazepin- 2(1H)-one (TIBO) derivatives” (J Med Chem, 1991):

Tests used:
MT4 [1] = test: (§1) Cytotoxic concentration required to reduce the viability of mock-infected MT-4 cells by 50%.; type: functional; conditions: Homo sapiens
In short: (§2)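 MT-4 cells were infected with HIV-1 or mock-infected, then incubated with a range of test-compound concentrations. IC50 is the concentration giving 50% protection against HIV-1-induced cytopathic effect. CC50 is the concentration reducing viability of mock-infected cells by 50%. SI is CC50/IC50. Most determinations were run in duplicate and averaged.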

MT4 [2] = test: Effective concentration required to achieve 50% protection of MT-4 cells against the cytopathic effect of HIV-1; I = Inactive; type: functional, cell-based, Homo sapiens; in short: as §2
MT4 [3] = test: Selectivity index measured as the ratio of CC50/IC50 values.; type: functional; in short: as §2
[4] = test system: Human immunodeficiency virus 1; test: Effective concentration required to achieve 50% protection of MT-4 cells against the cytopathic effect of HIV-1.; type: functional, organism-based; conditions: Human immunodeficiency virus 1, MT4; in short: as §2
MT4 [5] = test: as §1; type: functional, cell-based; conditions: Homo sapiens; in short: as §2

SMILES	CC50 (MT4 [1])	IC50 (MT4 [2])	Selectivity index (MT4 [3])	IC50 [4]	CC50 (MT4 [5])
C[C@H]1Cn2c(O)nc3cccc(c32)CN1	901 µM	Not Active			
C=C(C)CN1Cc2cccc3[nH]c(=O)n(c23)C[C@@H]1C	222 µM		11	19 µM	
CCN1Cc2cccc3nc(O)n(c23)CC1C (configuration not stated)	592 µM	Not Active			
CC1Cn2c(O)nc3cccc(c32)CN1Cc1ccc[nH]1 (configuration not stated)	92 µM	Not Active			
CCCCN1Cc2cccc3nc(O)n(c23)CC1C (configuration not stated)	501 µM		5	100 µM	
CC(C)CN1Cc2cccc3nc(O)n(c23)CC1C (configuration not stated)	82 µM	Not Active			
C=C(CN1Cc2cccc3nc(O)n(c23)CC1C)C(C)C (configuration not stated)	18 µM	Not Active			
CC(C)=C(C)CN1Cc2cccc3nc(O)n(c23)CC1C (configuration not stated)	> 876 µM	Not Active			
CC1Cn2c(O)nc3cccc(c32)CN1C/C=C\c1ccccc1 (configuration not stated)	388 µM		3	122 µM	
C/C=C/C=C/CN1Cc2cccc3nc(O)n(c23)CC1C (configuration not stated)	378 µM	Not Active			
COC(=O)CN1Cc2cccc3nc(O)n(c23)CC1C (configuration not stated)	925 µM			855 µM	
C#CCN1Cc2cccc3nc(O)n(c23)CC1C (configuration not stated)	990 µM			580 µM	
CC(C)=CCN1Cc2cccc3nc(O)n(c23)C[C@H]1C	450 µM		20	22 µM	
C=C(CC)CN1Cc2cccc3nc(O)n(c23)CC1C (configuration not stated)	66 µM		2	37 µM	
CC1Cn2c(O)nc3cccc(c32)CN1C/C=C/c1ccccc1 (configuration not stated)	> 783 µM	Not Active			
CC(=O)CN1Cc2cccc3nc(O)n(c23)CC1C (configuration not stated)	760 µM	Not Active			
C=CC(=C)CN1Cc2cccc3nc(O)n(c23)CC1C (configuration not stated)	290 µM		4	71 µM	
C=C(CN1Cc2cccc3nc(O)n(c23)CC1C)c1ccccc1 (configuration not stated)	3 µM	Not Active			
C/C=C(/C)CN1Cc2cccc3nc(O)n(c23)CC1C (configuration not stated)	106 µM		4	29 µM	
C=CCCN1Cc2cccc3nc(O)n(c23)CC1C (configuration not stated)	552 µM		11	50 µM	
CC1Cn2c(O)nc3cccc(c32)CN1CC#N (configuration not stated)	508 µM	Not Active			
C/C=C/CN1Cc2cccc3nc(O)n(c23)CC1C (configuration not stated)	443 µM		8	58 µM	
C=CCN1Cc2cccc3[nH]c(=O)n(c23)C[C@H]1C		Not Active			592 µM
C#CC(C)=CCN1Cc2cccc3nc(O)n(c23)CC1C (configuration not stated)	707 µM	Not Active			
C[C@@H]1Cn2c(O)nc3cccc(c32)CN1	901 µM	Not Active			

SMILES	CC50 (MT4 [1])	IC50 (MT4 [2])	Selectivity index (MT4 [3])	IC50 [4]	CC50 (MT4 [5])
CC(C)=CCN1Cc2cccc3nc(O)n(c23)C[C@@H]1C	427 µM		105	4 µM	
CC1Cn2c(O)nc3cccc(c32)CN1CC1CC1 (configuration not stated)	588 µM		13	44 µM	
C=CCN1Cc2cccc3[nH]c(=O)n(c23)CC1C (configuration not stated)	670 µM		10	70 µM	
C=C(Cc1ccccc1)CN1Cc2cccc3nc(O)n(c23)CC1C (configuration not stated)	572 µM	Not Active			
C/C=C\CN1Cc2cccc3nc(O)n(c23)CC1C (configuration not stated)	560 µM		16	35 µM	
C=C(CN1Cc2cccc3nc(O)n(c23)CC1C)C(=O)OCC (configuration not stated)	3 µM	Not Active			
CC(C)N1Cc2cccc3nc(O)n(c23)CC1C (configuration not stated)	65 µM	Not Active			
C#C/C=C/CN1Cc2cccc3nc(O)n(c23)CC1C (configuration not stated)	370 µM	Not Active			
C#C/C(C)=C/CN1Cc2cccc3nc(O)n(c23)CC1C (configuration not stated)	18 µM	Not Active			
CC1Cn2c(O)nc3cccc(c32)CN1CCO (configuration not stated)	776 µM	Not Active			
CC1Cn2c(O)nc3cccc(c32)CN1CC1=CCCCC1 (configuration not stated)	212 µM	Not Active			
CC1Cn2c(O)nc3cccc(c32)CN1Cc1ncc[nH]1 (configuration not stated)	685 µM	Not Active			
CC(C)=CCC/C(C)=C\CN1Cc2cccc3nc(O)n(c23)CC1C (configuration not stated)	44 µM	Not Active			
C=C(Br)CN1Cc2cccc3nc(O)n(c23)CC1C (configuration not stated)	416 µM		7	62 µM	
C=CCN1Cc2cccc3[nH]c(=O)n(c23)C[C@@H]1C	670 µM		10	66 µM	
CC(=O)N1Cc2cccc3nc(O)n(c23)CC1C (configuration not stated)	175 µM	Not Active			
CC1Cn2c(O)nc3cccc(c32)CN1Cc1ccco1 (configuration not stated)	529 µM		5	106 µM	
CC(C)OCCN1Cc2cccc3nc(O)n(c23)CC1C (configuration not stated)	504 µM	Not Active			
COC(=O)/C=C/CN1Cc2cccc3nc(O)n(c23)CC1C (configuration not stated)	252 µM	Not Active			
C=C(C)CN1Cc2cccc3[nH]c(=O)n(c23)CC1C (configuration not stated)	665 µM		15	47 µM	
CCCN1Cc2cccc3[nH]c(=O)n(c23)CC1C (configuration not stated)	722 µM		8	90 µM	
CC(C)=CCN1Cc2cccc3nc(O)n(c23)CC1C (configuration not stated)	416 µM		33	12.5 µM	
C(=NC1CCCCC1)=NC1CCCCC1 [DICYCLOHEXYLCARBODIIMIDE]	232 µM		1693	0.137 µM	
O=c1[nH]cnc2c1ncn2[C@H]1CC[C@@H](CO)O1 [DIDANOSINE]	1050 µM		191	5.5 µM	
Cc1cn([C@H]2C[C@H](N=[N+]=[N-])[C@@H](CO)O2)c(=O)[nH]c1=O [ZIDOVUDINE]	9.3 µM		6200	0.0015 µM	
